We go through 16 compounds from ChEMBL document CHEMBL3758154, “Rotenoids, Flavonoids, and Chalcones from the Root Bark of Millettia usaramensis” (J Nat Prod, 2015).

Series [1] deals with Plasmodium falciparum. As to the kind of experiment: Antiplasmodial activity against chloroquine-resistant Plasmodium falciparum Dd2 assessed as inhibition of parasite growth at 100 uM after 72 hrs by DAPI staining-based confocal microscopic analysis. It is filed as functional. The settings on record: Dd2, 72 h.
The subject of series [2] is MDA-MB-231. As to the kind of experiment: Cytotoxicity against human MDA-MB-231 cells assessed as cell viability after 72 hrs by Alamar Blue assay. The format is functional, cell-based. Particulars: MDA-MB-231, 72 h. The essentials:
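MDA-MB-231 cells in DMEM with 10% FBS, 2 mM L-glutamine, penicillin and streptomycin were seeded at 10 000 cells/well and grown 24 h. Medium was replaced with drug or vehicle (0.1% or 1.0% DMSO) for 72 h. Viability was read by Alamar Blue absorbance at 570 nm (600 nm reference) as % of vehicle control, from six replicates in at least six independent experiments.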

Series [3] relates to Plasmodium falciparum. As to the kind of experiment: Antiplasmodial activity against chloroquine-sensitive Plasmodium falciparum 3D7 assessed as inhibition of parasite growth at 100 uM after 72 hrs by DAPI staining-based confocal microscopic analysis. The format is functional. The settings on record: 3D7, 72 h.
Series [4] deals with Plasmodium falciparum. As to the kind of experiment: Antiplasmodial activity against chloroquine-sensitive Plasmodium falciparum 3D7 assessed as inhibition of parasite growth after 72 hrs by DAPI staining-based confocal microscopic analysis. The format is functional, organism-based. Particulars: 3D7, 72 h. The essentials: (§1)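 Sorbitol-synchronized asexual P. falciparum in human O+ erythrocytes (RPMI, Hepes, hypoxanthine, 5% human serum, AlbuMAX II), ring stage at 2% parasitemia, 0.3% hematocrit. Three-step log dilutions from 40 μM top, 0.4% DMSO final. 72 h at 37 °C, 5% CO2. Saponin/Triton X/EDTA/DAPI stain overnight, confocal imaging counts parasites.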

Series [5] concerns Plasmodium falciparum. As to the kind of experiment: Antiplasmodial activity against chloroquine-resistant Plasmodium falciparum Dd2 assessed as inhibition of parasite growth after 72 hrs by DAPI staining-based confocal microscopic analysis. The format is functional, organism-based. Particulars: Dd2, 72 h. The essentials: as §1
Series [6] in a line: Cytotoxicity against HEK293 cells assessed as cell viability at 40 uM after 72 hrs by resazurin-based plate reader analysis. The settings on record: human, read-out: Activity. The gist of the method:
(§2)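 HEK293 cells grown in DMEM with 10% FCS, seeded at 2000 cells/well and left overnight to adhere at 37 °C, 5% CO2. Compounds were tested at a final 40 μM in 0.4% DMSO. After 72 h exposure, 44 μM resazurin in serum-free DMEM was added for 4−6 h and fluorescence read at 530/595 nm. Growth was normalised to 5 μM puromycin and 0.4% DMSO controls, with IC50 from variable-slope nonlinear regression.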

The nature of series [7]: Cytotoxicity against HEK293 cells assessed as cell viability at 20 uM after 72 hrs by resazurin-based plate reader analysis. Particulars: human, read-out: Activity.
The subject of series [8] is HEK293. As to the kind of experiment: Cytotoxicity against HEK293 cells assessed as cell viability after 72 hrs by resazurin-based plate reader analysis. The settings on record: Homo sapiens, HEK293, 72 h. The essentials:
as §2

The test system of series [9] is Plasmodium falciparum. As to the kind of experiment: Antiplasmodial activity against chloroquine-resistant Plasmodium falciparum Dd2 assessed as inhibition of parasite growth at 40 uM after 72 hrs by DAPI staining-based confocal microscopic analysis. The format is functional. The settings on record: Dd2, 72 h. The essentials:
as §1

For `O=C1c2ccc3c(c2O[C@@H]2COc4cc5c(cc4[C@@]12O)OCO5)OCO3`, the inhibition at 100 µM was 90% in [1] and 99% in series [3]. Also, the half-maximal inhibitory concentration (IC50) in series [2] was determined as 87.3 µM.

Take `CC1(C)C=Cc2c(ccc3c2O[C@@H]2COc4cc5c(cc4[C@]2(O)C3=O)OCO5)O1`: the IC50 in series [2] was found to be 61.7 µM.

Consider `COc1ccc2c(c1CC=C(C)C)O[C@@H]1COc3cc4c(cc3[C@@]1(O)C2=O)OCO4`, for which, in series [2], the half-maximal inhibitory concentration (IC50) is 25.7 µM.

Regarding `O[C@@H]1c2ccc3c(c2O[C@@H]2COc4cc5c(cc4[C@@]12O)OCO5)OCO3`, in [2], the IC50 was above 279 µM.

For the compound `COc1cc2c(cc1-c1coc3c4c(ccc3c1=O)OC(C)(C)C=C4)OCO2`, the inhibition at 100 µM in series [1] came out at 81%; in [3] it was 94%.

Turning to `CC1(C)C=Cc2c(ccc3c2O[C@@H]2COc4cc5c(cc4[C@@]2(O)C3=O)OCO5)O1`, the figures for the inhibition at 100 µM in series [1] and in series [3] were 29% and 28%, respectively. For the same compound, the IC50 in series [2] came out at 101 µM.

With `CC(C)=CCC/C(C)=C/COc1ccc(/C=C/C(=O)c2ccc(O)cc2O)cc1`, the IC50 in [4] worked out at 3.67 µM; in series [5], 6.97 µM.

`CC(C)=CCC/C(C)=C/COc1ccc(/C=C/CO)cc1`: the concentration for half-maximal inhibition (IC50) in series [2] stood at 207 µM.

On to `CC(C)=CCC/C(C)=C/COc1ccc(C(=O)/C=C/c2ccc(O)cc2)c(O)c1`, for which, in series [2], the 50% inhibitory concentration (IC50) worked out at 126 µM.

Regarding `C[C@H]1[C@@H](O)O[C@@H]2O[C@@]3(C)CC[C@H]4[C@H](C)CC[C@@H]1[C@@]24OO3` [ARTENIMOL], the IC50 in series [4] was 0.0001 µM; in [5] it was 0.000146 µM. In series [6], the viability at 72 h, 40 µM came out at 54%. Besides, the viability at 72 h, 20 µM in series [7] was 50%.

As to `C[C@H]1[C@H](OC(=O)CCC(=O)O)O[C@@H]2O[C@@]3(C)CC[C@H]4[C@H](C)CC[C@@H]1[C@@]24OO3` [ARTESUNATE], the IC50 came out at 0.0005 µM in series [4] and 0.000443 µM in series [5]. In addition, the viability at 72 h, 20 µM in series [7] was 73%.

For the compound `CCN(CC)CCCC(C)Nc1ccnc2cc(Cl)ccc12` (configuration not stated) [CHLOROQUINE], the viability at 72 h, 40 µM in [6] worked out at 51%.

Take `COc1ccc(C[C@H](N)C(=O)N[C@H]2[C@@H](O)[C@H](n3cnc4c(N(C)C)ncnc43)O[C@@H]2CO)cc1` [PUROMYCIN]: the IC50 in [4] amounted to 0.0227 µM; in [8] it was 0.361 µM; in series [5], 0.0452 µM.

As to `CCc1nc(N)nc(N)c1-c1ccc(Cl)cc1` [PYRIMETHAMINE], the inhibition at 40 µM in series [9] was found to be 62%. For the same compound, in series [6], the viability at 72 h, 40 µM was 75%.

Consider `COc1ccc2nc3cc(Cl)ccc3c(Nc3cc(CN4CCCC4)c(O)c(CN4CCCC4)c3)c2n1` [PYRONARIDINE], for which the concentration for half-maximal inhibition (IC50) in series [4] worked out at 0.0036 µM; in series [5] it was 0.00751 µM.

With `COc1cc2c(cc1OC)[C@]1(O)C(=O)c3ccc4c(c3O[C@@H]1CO2)C=CC(C)(C)O4` [TEPHROSIN], the IC50 came to 13.3 µM in [4] and 12.1 µM in [5].
